In ChEMBL document CHEMBL1955770, “Inhibition of S/G2 phase CDK4 reduces mitotic fidelity” (J Biol Chem, 2006):
pIC50: −log10 of the molar value. The source made the active and inactive calls. No cut-off for these calls is given here.

Columns and labels:
NCI-H460 [1] = assay: Antiproliferative activity against human H460a cells assessed as inhibition of S phase after 48 hrs by MTT assay; type: functional, cell-based; conditions: NCI-H460, 48 h
Method in brief: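 Cells grown in DMEM with 3 mM HEPES and 10% Serum Supreme at 37 °C, 5% CO2. Proliferation read by MTT assay 48 h after drug addition; IC50 given as mean of two separate determinations, each in duplicate.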

HeLa [2] = assay: Cell cycle arrest at G2 phase in human HeLa cells at 2 uM treated 8 hr and measured 12 hr post-synchrony release using Propidium iodide staining by FACS analysis in presence of ATM/ATR signaling inhibitor caffiene; type: functional, cell-based
[3] = target: Mitogen-activated protein kinase 3 (Homo sapiens, UniProt P27361); assay: Inhibition of ERK1 using fluorescent substrate by IMAP assay
Mitogen-activated protein kinase 3, sequence (P27361 whole entry): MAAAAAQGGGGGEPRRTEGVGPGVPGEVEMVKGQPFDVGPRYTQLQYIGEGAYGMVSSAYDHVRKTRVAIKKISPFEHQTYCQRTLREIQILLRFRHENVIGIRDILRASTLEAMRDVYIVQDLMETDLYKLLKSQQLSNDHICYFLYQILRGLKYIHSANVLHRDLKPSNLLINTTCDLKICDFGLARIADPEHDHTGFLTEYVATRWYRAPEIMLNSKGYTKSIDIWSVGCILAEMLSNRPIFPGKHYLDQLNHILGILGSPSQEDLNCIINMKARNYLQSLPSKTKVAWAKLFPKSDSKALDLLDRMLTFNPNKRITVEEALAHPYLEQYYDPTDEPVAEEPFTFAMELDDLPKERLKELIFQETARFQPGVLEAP
Method in brief: (§1)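 Run in-house using IMAP: phosphorylated fluorescent peptide substrate binds preferentially to immobilized metal beads, which quantifies kinase activity. ATP at 3× the Km of each enzyme.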

HCT-116 = assay: Cell cycle arrest in Rb-competent human HCT116 cells assessed as accumulation at S phase at 3 times IC90 after 24 hrs using BrdUrd staining by FACS analysis (Rvb =38 %); type: functional
[4] = target: Proto-oncogene tyrosine-protein kinase Src (Homo sapiens, UniProt P12931); assay: Inhibition of Src using fluorescent substrate by IMAP assay; method in brief: as §1
Proto-oncogene tyrosine-protein kinase Src, sequence (P12931 2-536 limits assumed): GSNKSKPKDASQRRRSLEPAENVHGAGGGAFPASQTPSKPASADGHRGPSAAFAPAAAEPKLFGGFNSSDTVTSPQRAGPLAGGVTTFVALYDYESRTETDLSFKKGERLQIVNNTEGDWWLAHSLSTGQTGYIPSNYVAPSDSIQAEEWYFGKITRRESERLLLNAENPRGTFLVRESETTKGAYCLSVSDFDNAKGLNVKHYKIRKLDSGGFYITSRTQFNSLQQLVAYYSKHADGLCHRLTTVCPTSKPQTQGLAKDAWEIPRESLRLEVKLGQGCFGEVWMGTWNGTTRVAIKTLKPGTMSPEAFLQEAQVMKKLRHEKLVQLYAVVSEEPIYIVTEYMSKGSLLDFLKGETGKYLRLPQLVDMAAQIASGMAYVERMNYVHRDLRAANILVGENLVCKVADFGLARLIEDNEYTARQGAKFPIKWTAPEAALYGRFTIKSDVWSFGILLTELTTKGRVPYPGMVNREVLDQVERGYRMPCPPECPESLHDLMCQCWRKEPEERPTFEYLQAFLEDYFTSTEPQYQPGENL

HeLa [5] = assay: Cell cycle arrest in human HeLa cells assessed as accumulation at S phase at 2 uM treated 4 hr and measured 10 hr post double thymidine-synchrony release using propidium iodide staining by FACS analysis (reference value: 1 %); type: functional
Method in brief: (§2)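 Cells harvested at set times post-release, fixed in 70% ethanol, stained with 5 μg/ml propidium iodide plus 0.5 mg/ml RNase A, and analysed by flow cytometry. Cell-cycle phase fractions calculated by ModFit.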

A2058 [6] = assay: Cell cycle arrest in human A2058 cells assessed as accumulation at G2/M phase at 2 uM treated 1 hr and measured 8 hr post double hydroxyurea-synchrony release using propidium iodide staining by FACS analysis (reference value: 48 %); type: functional
HeLa [7] = assay: Cell cycle arrest in human HeLa cells assessed as accumulation at G2/M phase at 2 uM treated 2 hr and measured 8 hr post double thymidine-synchrony release using propidium iodide staining by FACS analysis (reference value: 86 %); type: functional; method in brief: as §2
HeLa [8] = assay: Cell cycle arrest at G2 phase in human HeLa cells assessed as increase in Wee1 level at 2 uM treated at early S phase measured after 8-14 hr post-synchrony release by immunoblot method; type: functional, cell-based
HeLa [9] = assay: Cell cycle arrest in human HeLa cells assessed as accumulation at G1 phase at 2 uM treated 6 hr and measured 10 hr post double thymidine-synchrony release using propidium iodide staining by FACS analysis (reference value: 68 %); type: functional
HeLa [10] = assay: Cell cycle arrest in human HeLa cells assessed as delay in progression into mitosis at 2 uM measured after 8 to 20 hr post hydroxyurea-synchrony release by time-lapse microscopy; type: functional, cell-based
HeLa [11] = assay: Cell cycle arrest in human HeLa cells assessed as accumulation at G2/M phase at 2 uM treated 4 hr and measured 8 hr post double thymidine-synchrony release using propidium iodide staining by FACS analysis (reference value: 86 %); type: functional; method in brief: as §2
HeLa [12] = assay: Cell cycle arrest in synchronized human HeLa cells assessed as large multinuclear cell formation at 2 uM by time-lapse microscopy; type: functional, cell-based
HeLa [13] = assay: Cell cycle arrest at G2 phase in human HeLa cells at 2 uM treated 8 hr and measured 12 hr post-synchrony release using Propidium iodide staining by FACS analysis; type: functional, cell-based
HeLa [14] = assay: Cell cycle arrest in human HeLa cells assessed as accumulation at G2/M phase at 2 uM treated 2 hr and measured 12 hr post double thymidine-synchrony release using propidium iodide staining by FACS analysis (reference value: 17 %); type: functional; method in brief: as §2
[15] = Cell cycle arrest in human SK-MEL-13 cells assessed as accumulation at G1 phase at 2 uM treated 1 hr and measured 8 hr post double hydroxyurea-synchrony release using propidium iodide staining by FACS analysis (reference value: 10 %); type: functional, cell-based
Method in brief: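 SK-Mel-13 cells synchronized with 2 mM hydroxyurea, then treated with 2 μM CDK4 inhibitor or left untreated 1 h after release. Harvested at indicated times post-release, ethanol-fixed, propidium iodide/RNase stained, and DNA content read by FACS. Proportions of G1, S and G2/M cells derived with ModFit.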

HeLa [16] = assay: Cell cycle arrest in Rb-deficient human HeLa cells assessed as accumulation at G1 phase at 2 uM after 24 hrs by FACS analysis; type: functional
Method in brief: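 Ethanol-fixed cells stained with propidium iodide/RNase A, DNA content read by FACS, phase and sub-diploid fractions calculated with ModFit.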

HeLa [17] = assay: Cell cycle arrest at G2 phase in human HeLa cells assessed as delay in phosphotyrosine 15 CDK2 accumulation at 2 uM treated at early S phase measured after 6-14 hr post thymidine-synchrony release by immunoblot method; type: functional, cell-based
Method in brief: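 HeLa cells synchronized by double thymidine block and released, treated with 2 μM inhibitor in early S phase, or left untreated. Harvested at set times after release, lysed in NETN with phosphatase and protease inhibitors, run on SDS-PAGE and immunoblotted for cyclin B1 and phosphotyrosine 15 CDK1/2, with cyclin D3 as loading control. Detection by HRP secondary and ECL.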

A2058 [18] = assay: Cell cycle arrest in human A2058 cells assessed as accumulation at S phase at 2 uM treated 1 hr and measured 10 hr post double hydroxyurea-synchrony release using propidium iodide staining by FACS analysis (reference value: 35 %); type: functional
COLO 205 = assay: Toxicity in human COLO205 cells at IC50 after 3 days by MTT assay; type: cell-based; conditions: colo 205, 72 h
MDA-MB-435 = assay: Toxicity in human MDA-MB-435 cells at IC50 after 3 days by MTT assay; type: cell-based; conditions: mda-mb-435, 72 h
RKO = assay: Toxicity in human RKO cells at IC50 after 3 days by MTT assay; type: cell-based; conditions: 72 h
HeLa [19] = assay: Cell cycle arrest in human HeLa cells assessed as accumulation at G1 phase at 2 uM treated 4 hr and measured 8 hr post double thymidine-synchrony release using propidium iodide staining by FACS analysis (reference value: 6 %); type: functional
HeLa [20] = assay: Cell cycle arrest in human HeLa cells assessed as accumulation at G1 phase at 2 uM treated 4 hr and measured 12 hr post double thymidine-synchrony release using propidium iodide staining by FACS analysis (reference value: 81 %); type: functional
NCI-H460 [21] = assay: Toxicity in human H460a cells at 8 uM by MTT assay; type: cell-based; conditions: nci-h460, 8 µM
HeLa [22] = assay: Cell cycle arrest in human HeLa cells assessed as accumulation at S phase at 2 uM treated 2 hr and measured 8 hr post double thymidine-synchrony release using propidium iodide staining by FACS analysis (reference value: 8 %); type: functional; method in brief: as §2
A2058 [23] = assay: Cell cycle arrest in human A2058 cells assessed as accumulation at S phase at 2 uM treated 1 hr and measured 8 hr post double hydroxyurea-synchrony release using propidium iodide staining by FACS analysis (reference value: 52 %); type: functional
HeLa [24] = assay: Cell cycle arrest at G2 phase in human HeLa cells assessed as decrease in Cyclin A-CDK2 level at 2 uM treated at early S phase measured after 6-14 hr post thymidine-synchrony release by immunoblot method relative to untreated control; type: functional, cell-based

CN1CCN(c2ccc(Nc3nc(N)c(C(=O)c4ccc5c(c4)OCCO5)s3)cc2)CC1
pIC50 (NCI-H460 [1]): 5.09 | Activity (HeLa [2]): Active | pIC50 [3]: < 4.00 | Activity (HCT-116): 4% | pIC50 [4]: 5.49 | Activity (HeLa [5]): 0% | Activity (A2058 [6]): 69% | Activity (HeLa [7]): 84% | Activity (HeLa [8]): Active | Activity (HeLa [9]): 56% | Activity (HeLa [10]): Active | Activity (HeLa [11]): 91% | Activity (HeLa [12]): Active | Activity (HeLa [13]): Active | Activity (HeLa [14]): 88% | Activity [15]: 12% | Activity (HeLa [16]): 49% | Activity (HeLa [17]): Active | Activity (A2058 [18]): 36% | Activity (COLO 205): Toxic | Activity (MDA-MB-435): Toxic | Activity (RKO): Toxic | Activity (HeLa [19]): 5% | Activity (HeLa [20]): 36% | Activity (NCI-H460 [21]): Toxic | Activity (HeLa [22]): 9% | Activity (A2058 [23]): 23% | Activity (HeLa [24]): Active

COc1cccc(C(=O)c2sc(Nc3ccc(N4CCN(C(C)C)CC4)cc3)nc2N)c1
pIC50 (NCI-H460 [1]): 5.94 | Activity (HeLa [2]): Active | pIC50 [3]: < 4.00 | Activity (HCT-116): 4% | pIC50 [4]: 5.46 | Activity (HeLa [5]): 0% | Activity (A2058 [6]): 69% | Activity (HeLa [7]): 84% | Activity (HeLa [8]): Active | Activity (HeLa [9]): 56% | Activity (HeLa [10]): Active | Activity (HeLa [11]): 91% | Activity (HeLa [12]): Active | Activity (HeLa [13]): Active | Activity (HeLa [14]): 88% | Activity [15]: 12% | Activity (HeLa [16]): 49% | Activity (HeLa [17]): Active | Activity (A2058 [18]): 36% | Activity (COLO 205): Toxic | Activity (MDA-MB-435): Toxic | Activity (RKO): Toxic | Activity (HeLa [19]): 5% | Activity (HeLa [20]): 36% | Activity (NCI-H460 [21]): Toxic | Activity (HeLa [22]): 9% | Activity (A2058 [23]): 23% | Activity (HeLa [24]): Active
